Laboratory results reported in ChEMBL document CHEMBL1142436, “Design and synthesis of 4-substituted indolo[3,2-e][1,2,3]triazolo[1,5-a]pyrimidine derivatives with antitumor activity” (2008).

Columns and labels:
Format in all cases: functional
[1] = test system: SNB-19; assay: Growth inhibition of human SNB19 cells after 48 hrs; conditions: SNB-19, 48 h
How it was run: (§1)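 NCI 60-line screen: cells in RPMI 1640 with 5% FBS and 2 mM L-glutamine, plated at 5000–40000 cells/well, grown 24 h (37 °C, 5% CO₂), then exposed to five 10-fold or ½-log dilutions (DMSO stock) for 48 h. Fixed with TCA (final 10% for adherent cells, 16% for suspension cells), then SRB stained with absorbance at 515 nm. GI50 from percentage growth relative to time-zero and control wells.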

[2] = test system: U-251; assay: Growth inhibition of human U251 cells after 48 hrs; conditions: U-251, 48 h; how it was run: as §1
[3] = test system: LOX IMVI; assay: Growth inhibition of human LOXIMVI cells after 48 hrs
How it was run: (§2)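 NCI ~60-line screen. Cells were grown in RPMI 1640 with 5% FBS and 2 mM L-glutamine and plated at 5000–40000 cells/well. After a 24 h preincubation, five drug concentrations from DMSO stocks were added for 48 h at 37 °C. Cells were TCA-fixed, stained with SRB and read at 515 nm. GI50 was taken from time-zero and control absorbances and reported as pGI50.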

[4] = test system: Malme-3M; assay: Growth inhibition of human MALME3M cells after 48 hrs; how it was run: as §2
[5] = test system: M14; assay: Growth inhibition of human M14 cells after 48 hrs; conditions: M14, 48 h; how it was run: as §2
[6] = test system: UACC-257; assay: Growth inhibition of human UACC257 cells after 48 hrs; conditions: UACC-257, 48 h; how it was run: as §1
[7] = test system: UACC-62; assay: Growth inhibition of human UACC62 cells after 48 hrs; conditions: UACC-62, 48 h; how it was run: as §1
[8] = test system: IGROV-1; assay: Growth inhibition of human IGROV1 cells after 48 hrs; conditions: IGROV-1, 48 h; how it was run: as §2
[9] = test system: OVCAR-5; assay: Growth inhibition of human OVCAR5 cells after 48 hrs; conditions: OVCAR-5, 48 h; how it was run: as §2
[10] = test system: OVCAR-8; assay: Growth inhibition of human OVCAR8 cells after 48 hrs; conditions: OVCAR-8, 48 h; how it was run: as §2
[11] = test system: A498; assay: Growth inhibition of human A498 cells after 48 hrs; conditions: A498, 48 h; how it was run: as §2
[12] = test system: CAKI-1; assay: Growth inhibition of human CAKI1 cells after 48 hrs; conditions: CAKI-1, 48 h; how it was run: as §2
[13] = test system: RXF 393; assay: Growth inhibition of human RXF393 cells after 48 hrs; conditions: RXF 393, 48 h; how it was run: as §2
[14] = test system: TK-10; assay: Growth inhibition of human TK10 cells after 48 hrs; conditions: TK-10, 48 h; how it was run: as §1
[15] = test system: DU-145; assay: Growth inhibition of human DU145 cells after 48 hrs; conditions: DU-145, 48 h; how it was run: as §2
[16] = test system: MCF7; assay: Growth inhibition of human MCF7 cells after 48 hrs; conditions: MCF7, 48 h; how it was run: as §2
[17] = test system: MDA-MB-231; assay: Growth inhibition of human MDA-MB-231 cells after 48 hrs; conditions: MDA-MB-231, 48 h; how it was run: as §2

## CCOC(=O)CNC(=O)CCCn1c(=O)c2c3ccccc3n(C)c2n2nnc(-c3ccccc3)c12
[1]
  LC50: 17 µM
[2]
  GI50: 4.17 µM
  LC50: 46.8 µM
[2]; read-out: pTGI (converted)
  TGI: 14.5 µM
[3]
  GI50: 25.1 µM
  LC50 (lethal concentration, 50% cell kill): > 50.1 µM
[3]; read-out: pTGI (converted)
  TGI: > 50.1 µM
[4]
  GI50: > 50.1 µM
  LC50: > 50.1 µM
[4]; read-out: pTGI (converted)
  TGI: > 50.1 µM
[5]
  GI50: 18.6 µM
  LC50: > 50.1 µM
[5]; read-out: pTGI (converted)
  TGI: > 50.1 µM
[6]
  GI50: > 50.1 µM
  LC50: > 50.1 µM
[6]; read-out: pTGI (converted)
  TGI: > 50.1 µM
[7]
  GI50: 7.24 µM
  LC50: > 50.1 µM
[7]; read-out: pTGI (converted)
  TGI: 21.9 µM
[8]
  GI50: 8.91 µM
  LC50: > 50.1 µM
[8]; read-out: pTGI (converted)
  TGI: 30.2 µM
[9]
  GI50: 27.5 µM
  LC50 (concentration killing 50% of cells): > 50.1 µM
[9]; read-out: pTGI (converted)
  TGI: > 50.1 µM
[10]
  GI50: 25.1 µM
  LC50: > 50.1 µM
[10]; read-out: pTGI (converted)
  TGI: > 50.1 µM
[11]
  GI50: 7.59 µM
[11]; read-out: Log LC50 (the source's name) (converted)
  CC50: > 50.1 µM
[11]; read-out: pTGI (converted)
  TGI: 24.5 µM
[12]
  GI50: 8.32 µM
  LC50 (concentration killing 50% of cells): 47.9 µM
[12]; read-out: pTGI (converted)
  TGI: 20 µM
[13]
  GI50: 1.32 µM
  LC50: 22.4 µM
[13]; read-out: pTGI (converted)
  TGI: 4.37 µM
[14]
  GI50: 8.71 µM
  LC50: > 50.1 µM
[14]; read-out: pTGI (converted)
  TGI: 20.9 µM
[15]
  GI50: 32.4 µM
  LC50: > 50.1 µM
[15]; read-out: pTGI (converted)
  TGI: > 50.1 µM
[16]
  GI50: 31.6 µM
  LC50: > 50.1 µM
[16]; read-out: pTGI (converted)
  TGI: > 50.1 µM
[17]
  GI50: 14.8 µM
  LC50 (concentration killing 50% of cells): > 50.1 µM
[17]; read-out: pTGI (converted)
  TGI: 30.9 µM
